Compound activity as filed in PubChem.
NR2E3 ag-1: activates human photoreceptor nuclear receptor NR2E3 | AID 2300 | 320,000 compounds, 0.12% hits | Q9Y5X4 | inhibition of corepressor binding, % at 4.78 µM | GST-NR2E3/biotin-RetCOR TR-FRET, 1536-well;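 active = percent inhibition above the cutoff of mean plus 3 SD of all tested compounds, set per screening campaign, cut at about 20% in these data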;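 note: 0% = DMSO wells and 100% = biotin wells as full block of FRET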
Target sequence (Q9Y5X4 whole entry, looked up): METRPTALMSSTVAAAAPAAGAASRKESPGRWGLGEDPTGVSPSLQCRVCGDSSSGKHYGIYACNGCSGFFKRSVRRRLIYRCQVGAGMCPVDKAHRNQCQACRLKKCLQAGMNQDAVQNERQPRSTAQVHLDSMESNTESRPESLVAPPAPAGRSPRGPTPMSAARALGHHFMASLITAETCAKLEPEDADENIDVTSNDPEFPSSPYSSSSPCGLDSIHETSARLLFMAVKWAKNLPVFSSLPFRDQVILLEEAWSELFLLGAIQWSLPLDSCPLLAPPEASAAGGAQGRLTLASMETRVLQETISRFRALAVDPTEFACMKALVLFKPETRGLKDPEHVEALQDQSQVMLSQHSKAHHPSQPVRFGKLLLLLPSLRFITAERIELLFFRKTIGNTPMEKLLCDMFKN
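Material: NR2E3–RetCOR corepressor complex / Amount: 1.35 nM GST-NR2E3 / Medium: Tris pH 7.5 / Compound: single nominal compound dose of 4.8 µM / Incubation: 5 h at 4 °C / Technique: TR-FRET, Eu(K)-anti-GST donor, streptavidin-D2 acceptor, ex 340, em 617/671 nm / Read-out basis: percent loss of FRET ratio relative to control wells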
PKA-R1A activ: activates the PKA-R1A holoenzyme complex; P00514+P68181; PKA-R1A dissociation, Cy5-IP20 fluorescence polarization; scaled: DMSO 0%, 113 µM cGMP 100%; activation, % at 11.4 µM; 340,000 compounds, 0.083% hits;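 active = percent activation above the mean of all tested compounds plus 3 SD, cut at about 19% in these data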;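 note: higher means more PKAc released from R1A so a rise in polarization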
PG9 Ab binder: PG9 antibody binding by small molecule | TR-FRET gp120-PG9 antibody binding | inhibition, % at 6.7 µM | 360,000 compounds, 0.43% hits; in the data active = inhibition above about 8.5%
PKA-R2B act: activators of human PKA-R2B complex; P22694+P31323; PKA-R2B holoenzyme dissociation, Cy5-IP20 fluorescence polarization; R2B truncated from residue 108, S112A mutant; 0% DMSO only, 100% 113 µM cGMP; activation, % at 11.4 µM; 340,000 compounds, 0.079% hits;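 active = activation above a cutoff set at the mean over all compounds plus 3 SD, cut at about 18% in these data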;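 note: higher means more holoenzyme dissociation and a rise in polarization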
NR1D1 modulator: Rev-erb alpha (human) modulation; 370,000 compounds, 0.79% hits; Rev-erbα–FITC-DNA binding, fluorescence polarization, 90 min; AID 1259318; activity, % at 10 µM; P20393;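 active = activity above about 14%, limit read from the data; passing the limit was not always enough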;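 note: 0% = DMSO wells with 35 nM protein and 100% = DMSO wells with 750 nM protein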
NR2E3 ag-2: agonists of human NR2E3 nuclear receptor. CHO-S Gal4-NCOR/VP16-NR2E3 two-hybrid, luciferase. inhibition of corepressor binding, % at 3.98 µM. 360,000 compounds, 0.35% hits. AID 602229;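 active = inhibition above the mean of all tested compounds plus 3 SD, cut at about 70% in these data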;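 note: 0% = DMSO with NR2E3 transfected cells and 100% = cells lacking NR2E3 construct; higher means lower luciferase signal from less NR2E3 corepressor binding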
Rev-erbA confirm: confirmation of modulators of human Rev-erb alpha DNA binding | Rev-erb alpha FITC-DNA binding, fluorescence polarization, 90 min | shares compounds with NR1D1 modulator | AID 1259319 | activation, % at 25 µM | 3,000 compounds, 61% hits;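 active = activation at or above a set limit, or at least 3 SD above the negative control mean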;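 note: 0% = 35 nM protein with DMSO and 100% = 750 nM protein high control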
RORg counter: counter-screen for Rev-erb alpha modulators: RORgamma DNA binding. shares compounds with NR1D1 modulator. purified RORgamma protein-FITC-DNA binding, fluorescence polarization. IC50, µM. 910 compounds, 8% hits;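 active = Compounds whose fitted half-maximal concentration for disrupting protein-DNA binding is below 10 micromolar; the record names Rev-erb in its text, so the target is in doubt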
Starred values were filed as active, the others as inactive. Shown are actives, neighbours in structure and some others; about 1.6% of the full set was active somewhere.

O=C1/C(=C/c2ccc(N3CCCC3)cc2)NC(=S)N1C1CC1 was read as NR2E3 ag-1 -7, PKA-R1A activ -2, PG9 Ab binder -9, PKA-R2B act -12, NR1D1 modulator 27*, NR2E3 ag-2 -14 and Rev-erbA confirm 27*.
Screening COc1cc(C(=O)Nc2sc3c(c2C(=O)NCc2ccco2)CCCC3)cc(OC)c1OC returned NR2E3 ag-1 4, PKA-R1A activ -13, PG9 Ab binder -1, PKA-R2B act -4, NR1D1 modulator 27*, NR2E3 ag-2 -31 and Rev-erbA confirm 3.
`CC(C)(S)C(N)C(=O)O` (configuration not stated) gave NR1D1 modulator -4.
`CN(C)c1ccc(C=C2SC(=S)NC2=O)cc1` gave PKA-R1A activ 6, PG9 Ab binder -16, PKA-R2B act 6, NR1D1 modulator 48*, NR2E3 ag-2 -26, Rev-erbA confirm 35* and RORg counter >40.
Screening CN[C@@H]1[C@H](O)[C@@H](O[C@@H]2[C@@H](O)[C@H](O[C@H]3OC(CN)=CC[C@H]3N)[C@@H](N)C[C@H]2N)OC[C@]1(C)O returned NR1D1 modulator -8.
`CCN1C(=O)[C@H]2[C@@H](c3ccc(-c4cc(C(C)=O)cs4)cc3)N3CCC[C@@]3(C(=O)OC)[C@H]2C1=O` gave NR2E3 ag-1 -2, PKA-R1A activ -12, PG9 Ab binder 0, PKA-R2B act -1, NR1D1 modulator -3 and NR2E3 ag-2 25.
For COc1cc2c(cc1[N+](=O)[O-])-c1ccccc1C2 the results were PKA-R1A activ 5, PG9 Ab binder -1, PKA-R2B act -3, NR1D1 modulator 0 and NR2E3 ag-2 -22.
`COc1cc(C(=O)Nc2nnc(-c3sccc3C)s2)cc(OC)c1OC` gave NR2E3 ag-1 3, PKA-R1A activ 8, PG9 Ab binder 8, PKA-R2B act -3, NR1D1 modulator 93*, NR2E3 ag-2 -33, Rev-erbA confirm 117* and RORg counter >40.
CC(=O)Nc1nc(C)c(C(C)=O)s1 was read as NR2E3 ag-1 3, PKA-R1A activ 8, PG9 Ab binder 8, PKA-R2B act 4, NR1D1 modulator 7 and NR2E3 ag-2 10.
For COc1ccc(-c2nnc(SCc3c(F)cccc3F)n2N)cc1 the results were NR1D1 modulator -4.
O=C(Cc1ccccc1)Nc1nc2ccccc2s1 was read as NR2E3 ag-1 -3, PKA-R1A activ -3, PG9 Ab binder 0, PKA-R2B act -5, NR1D1 modulator 2 and NR2E3 ag-2 -70.
Clc1ccc(-c2nc3ccc(Br)cn3c2Cc2cccc(Cl)c2)cc1 was read as PG9 Ab binder 5, NR1D1 modulator 25*, NR2E3 ag-2 25 and Rev-erbA confirm 19*.
O=c1[nH]cnc2c1sc1nc(-c3ccccc3)c3c(c12)CCCC3 was read as NR2E3 ag-1 4, PKA-R1A activ 5, PG9 Ab binder 0, PKA-R2B act 1, NR1D1 modulator 18*, NR2E3 ag-2 -16 and Rev-erbA confirm 9.
OCCNc1ncnc2c1ncn2[C@H]1CN(Cc2ccc(-c3ccccc3)cc2)C[C@@H](CO)O1 was read as NR2E3 ag-2 11.
For CCOC(=O)c1cc2c(=O)c3ccccc3oc2nc1C the results were NR2E3 ag-1 1, PKA-R1A activ 5, PG9 Ab binder -3, PKA-R2B act 4, NR1D1 modulator 53*, NR2E3 ag-2 -126, Rev-erbA confirm 44* and RORg counter >40.
For O=C1CCCC2=C1C1(CCCCC1)N=C(Nc1nc3ccccc3o1)N2 the results were NR2E3 ag-1 -1, PKA-R1A activ -1, PG9 Ab binder 0, PKA-R2B act 0, NR1D1 modulator 1 and NR2E3 ag-2 -19.
